Key:
[1] = system: Human betaherpesvirus 5; experiment: Antiviral activity against HCMV infected HFF cells after 5 days by dot blot assay; type: functional, organism-based
How it was run: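 HFF fibroblasts infected with luciferase-expressing recombinant CMV (rCMVLUC), then cultured 5 days across a range of drug concentrations. Viral DNA harvested, immobilized on membrane, hybridized with radiolabeled CMV-specific probe. IC50 = concentration giving 50% reduction of membrane-bound radioactivity relative to vehicle-only infected cells.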

[2] = Cytotoxicity against HFF cells by alamar blue assay; type: cell-based; details: human
How it was run: (§1)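 Cells seeded and exposed to a range of compound concentrations; Alamar blue added at 0, 24, 48 and 72 h, fluorescence read after further 3 h incubation. IC50 = concentration inhibiting cell growth by 50%.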

[3] = Cytotoxicity against human Jurkat cells by alamar blue assay; type: cell-based; how it was run: as §1
[4] = Cytotoxicity against human bone marrow cells assessed as inhibition of CFU-GM formation after 15 days; type: cell-based, Bone marrow cell
How it was run: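 Human bone marrow cells washed in IMDM–2% FBS, viable nucleated/mononuclear cells counted, adjusted to 10⁶ cells/mL, drug added, diluted 1:10 in methylcellulose medium and plated. After 15 days at 37 °C, humid 5% CO₂, CFU-GM colonies counted microscopically; IC50 = concentration halving colony formation.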

[5] = system: Human betaherpesvirus 5; experiment: Antiviral activity against HCMV infected HFF cells after 5 to 7 days by viral yield assay; type: functional
How it was run: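 rCMVLUC-infected HFF cells incubated 5–7 days with varying drug concentrations; viral yield determined by immunofluorescence using human anti-HCMV antiserum.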

[6] = Bioavailability in rat at 2 mg/kg, po; type: ADME, organism-based; details: in vivo
[7] = Oral bioavailability in rat; type: ADME, organism-based; details: in vivo
[8] = Clearance in rat; type: ADME, organism-based; details: in vivo
[9] = Human betaherpesvirus 5, HFF, 120 h

Row | Structure (SMILES) | IC50 [1, 9] [nM] | further results
1 | Cc1nc(N[C@H]2CC=CC[C@@H]2C)nc(-n2ccnc2C)c1[N+](=O)[O-] | 300 | –
2 | Cc1nc(N[C@H]2CCCC[C@H]2C)nc(-n2ccnc2C)c1[N+](=O)[O-] | 700 | –
3 | COCC(C)Nc1nc(C)c([N+](=O)[O-])c(-n2ccnc2C)n1 (stereo not given) | 900 | –
4 | Cc1nc(NCC2CCCO2)nc(-n2ccnc2C)c1[N+](=O)[O-] (stereo not given) | 1000 | –
5 | Cc1nc(NC2CCCC2C)nc(-n2ccnc2C)c1[N+](=O)[O-] (stereo not given) | 500 | –
6 | Nc1ccn(C[C@@H](CO)OCP(=O)(O)O)c(=O)n1.O.O [CIDOFOVIR] | 350 | CC50 [2]: 100000 nM; CC50 [3]: 100000 nM; CC50 at 360 h [4]: 6000 nM; EC99.9 [5]: 0.9 µM
7 | Cc1nc(N[C@@H]2CCO[C@H]2C)nc(-n2ccnc2C)c1[N+](=O)[O-] | 600 | –
8 | Cc1nc(NCCC(C)C)nc(-n2ccnc2C)c1[N+](=O)[O-] | 300 | –
9 | Cc1nc(NC(C)CCc2ccccc2)nc(-n2ccnc2C)c1[N+](=O)[O-] (stereo not given) | 350 | –
10 | Cc1nc(NC[C@@H]2OCCC[C@H]2C)nc(-n2ccnc2C)c1[N+](=O)[O-] | 400 | –
11 | Cc1ccc(CNc2nc(C)c([N+](=O)[O-])c(-n3ccnc3C)n2)cc1 | 1600 | –
12 | CCS(=O)(=O)CCNc1nc(C)c([N+](=O)[O-])c(-n2ccnc2C)n1 | 1300 | –
13 | Cc1nc(N[C@H]2CC=CC[C@H]2C)nc(-n2ccnc2C)c1[N+](=O)[O-] | 1500 | –
14 | Cc1nc(NC2CCCOC2C)nc(-n2ccnc2C)c1[N+](=O)[O-] (stereo not given) | 700 | –
15 | Cc1nc(NC2CCSCC2)nc(-n2ccnc2C)c1[N+](=O)[O-] | 400 | –
16 | Cc1nc(NCc2ccccn2)nc(-n2ccnc2C)c1[N+](=O)[O-] | 500 | –
17 | Cc1nc(N[C@@H]2CCO[C@@H]2C)nc(-n2ccnc2C)c1[N+](=O)[O-] | 500 | –
18 | Cc1nc(NCc2ccc(F)c(F)c2)nc(-n2ccnc2C)c1[N+](=O)[O-] | 400 | –
19 | CCNc1nc(C)c([N+](=O)[O-])c(-n2ccnc2C)n1 | 1000 | –

Row | Structure (SMILES) | IC50 [1, 9] [nM] | further results
20 | COc1cccc(CNc2nc(C)c([N+](=O)[O-])c(-n3ccnc3C)n2)c1 | 300 | –
21 | Cc1cccc(CNc2nc(C)c([N+](=O)[O-])c(-n3ccnc3C)n2)c1 | 500 | –
22 | Cc1nc(NC2CCCC2)nc(-n2ccnc2C)c1[N+](=O)[O-] | 600 | –
23 | Cc1nc(NC2CCS(=O)(=O)CC2)nc(-n2ccnc2C)c1[N+](=O)[O-] | > 5000 | –
24 | CCC(C)Nc1nc(C)c([N+](=O)[O-])c(-n2ccnc2C)n1 (stereo not given) | 500 | –
25 | Cc1nc(N[C@H]2CCS(=O)(=O)[C@@H]2C)nc(-n2ccnc2C)c1[N+](=O)[O-] | 2000 | –
26 | Nc1nc2c(ncn2COC(CO)CO)c(=O)[nH]1 [GANCICLOVIR] | 1000 | CC50 [2]: > 100000 nM; CC50 [3]: > 100000 nM; CC50 at 360 h [4]: 30000 nM; EC99.9 [5]: 5 µM
27 | Cc1nc(NCc2ccc(F)cc2Cl)nc(-n2ccnc2C)c1[N+](=O)[O-] | 250 | –
28 | Cc1nc(NCc2cccnc2)nc(-n2ccnc2C)c1[N+](=O)[O-] | 800 | –
29 | Cc1nc(NCC2OCCC2C)nc(-n2ccnc2C)c1[N+](=O)[O-] (stereo not given) | 300 | –
30 | Cc1nc(NC(C)CCC(C)C)nc(-n2ccnc2C)c1[N+](=O)[O-] (stereo not given) | 2300 | –
31 | Cc1nc(N)nc(-n2ccnc2C)c1[N+](=O)[O-] | 2000 | bioavailability [6]: 59%
32 | Cc1nc(NCc2cccc(OC(F)(F)F)c2)nc(-n2ccnc2C)c1[N+](=O)[O-] | 300 | –
33 | Cc1nc(N[C@@H]2COC[C@@H]2C)nc(-n2ccnc2C)c1[N+](=O)[O-].Cl | – | IC50 ([1]; hff): 130 nM; CC50 [2]: 100000 nM; CC50 [3]: 50000 nM; bioavailability [7]: 21%; CC50 at 360 h [4]: 50000 nM; clearance [8]: 23.3 mL/min/kg; EC99.9 [5]: 0.4 µM
34 | COCCCNc1nc(C)c([N+](=O)[O-])c(-n2ccnc2C)n1 | 2300 | –
35 | Cc1nc(NC2CCOCC2)nc(-n2ccnc2C)c1[N+](=O)[O-] | 3000 | –
36 | Cc1nc(NCc2cc(C(F)(F)F)cc(C(F)(F)F)c2)nc(-n2ccnc2C)c1[N+](=O)[O-] | 15000 | –
37 | Cc1nc(NCc2ccc(Cl)cc2)nc(-n2ccnc2C)c1[N+](=O)[O-] | 300 | –
38 | Cc1nc(NCC2CCCCO2)nc(-n2ccnc2C)c1[N+](=O)[O-] (stereo not given) | 4000 | –

More lines, main results first:

Row | IC50 [1, 9] [nM] | Structure (SMILES) | further results
39 | 150 | Cc1nc(NCc2cc(F)ccc2F)nc(-n2ccnc2C)c1[N+](=O)[O-] | –
40 | 250 | Cc1nc(NCc2cccc(F)c2)nc(-n2ccnc2C)c1[N+](=O)[O-] | –
41 | 100 | Cc1nc(N[C@H]2CCCC[C@@H]2C)nc(-n2ccnc2C)c1[N+](=O)[O-] | –
42 | 200 | Cc1nc(NC2CCC(C)CC2)nc(-n2ccnc2C)c1[N+](=O)[O-] (stereo not given) | –
43 | 150 | Cc1nc(NC2CCC[C@@H](C)C2)nc(-n2ccnc2C)c1[N+](=O)[O-] (stereo not given in full) | –
44 | 90 | CC[C@H]1CCCC[C@@H]1Nc1nc(C)c([N+](=O)[O-])c(-n2ccnc2C)n1 | –
45 | 200 | Cc1nc(NCc2ccc(C(F)(F)F)cc2F)nc(-n2ccnc2C)c1[N+](=O)[O-] | –
46 | 200 | Cc1nc(NCc2ccc(C(F)(F)F)cc2)nc(-n2ccnc2C)c1[N+](=O)[O-] | –
47 | 150 | Cc1nc(N[C@@H]2COC[C@@H]2C)nc(-n2ccnc2C)c1[N+](=O)[O-] | –
48 | 150 | Cc1nc(NCc2ccc(F)cc2)nc(-n2ccnc2C)c1[N+](=O)[O-] | –
49 | 200 | Cc1nc(NCc2cccc(Cl)c2Cl)nc(-n2ccnc2C)c1[N+](=O)[O-] | –
50 | 200 | Cc1nc(NCc2ccc(Cl)c(Cl)c2)nc(-n2ccnc2C)c1[N+](=O)[O-] | –
51 | 200 | Cc1ccccc1CNc1nc(C)c([N+](=O)[O-])c(-n2ccnc2C)n1 | –
52 | 130 | Cc1nc(NC(C)CC(C)C)nc(-n2ccnc2C)c1[N+](=O)[O-] (stereo not given) | –
53 | 100 | Cc1nc(NC2CCC(C)C2)nc(-n2ccnc2C)c1[N+](=O)[O-] (stereo not given) | –
54 | 250 | Cc1nc(NC2CCSC2)nc(-n2ccnc2C)c1[N+](=O)[O-] (stereo not given) | –
55 | 100 | CC[C@@H]1CC=CC[C@@H]1Nc1nc(C)c([N+](=O)[O-])c(-n2ccnc2C)n1 | –
56 | 200 | Cc1nc(NC2CCCCC2)nc(-n2ccnc2C)c1[N+](=O)[O-] | –
57 | 200 | Cc1nc(N[C@H]2COC[C@H]2C)nc(-n2ccnc2C)c1[N+](=O)[O-] | –
58 | 120 | Cc1nc(NCC2CCCCC2)nc(-n2ccnc2C)c1[N+](=O)[O-] | –
59 | 130 | Cc1nc(N[C@H]2CCOC[C@@H]2C)nc(-n2ccnc2C)c1[N+](=O)[O-] | bioavailability [7]: 57%; clearance [8]: 36.7 mL/min/kg
60 | 150 | Cc1nc(NC2CCC[C@H](C)C2)nc(-n2ccnc2C)c1[N+](=O)[O-] (stereo not given in full) | –
61 | 200 | Cc1nc(NCc2ccccc2OC(F)(F)F)nc(-n2ccnc2C)c1[N+](=O)[O-] | –
62 | 80 | Cc1nc(NC2CCCCC2C)nc(-n2ccnc2C)c1[N+](=O)[O-] (stereo not given) | –
63 | 200 | CCSCCNc1nc(C)c([N+](=O)[O-])c(-n2ccnc2C)n1 | –

— ChEMBL document CHEMBL1147861, “SAR studies on a novel series of human cytomegalovirus primase inhibitors” (Bioorg Med Chem Lett, 2007)
